Measurements from ChEMBL document CHEMBL1156160, “The introduction of P4 substituted 1-methylcyclohexyl groups into Boceprevir: a change in direction in the search for a second generation HCV NS3 protease inhibitor” (Bioorg Med Chem Lett, 2010).
pKi: −log10 of the molar value.

Key:
[1] = Selectivity for HCV NS3 protease over human neutrophil elastase
Procedure, shortened: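 Ratio of inhibitory activity against human neutrophil elastase to that against HCV protease (HNE/HCV), taken as selectivity. HCV activity was from a continuous protease assay using NS4A-tethered single-chain NS3 serine protease, giving Ki* as the equilibrium constant for reversible covalent binding of the electrophilic ketone to the active-site serine. Compounds were tested as P1-epimer diastereomer mixtures.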

[2] = Inhibition of HCV NS4A tagged recombinant single chain NS3 protease after 15 mins; design: species or system Hepacivirus hominis
[3] = system: Hepatitis C virus; test: Antiviral activity against HCV in human hepatoma cells assessed as inhibition of RNA replication by replicon assay; type: functional, Hepacivirus hominis

Compound | Ratio [1] | pKi [2] | EC90 [3]
CC(C)(C)[C@H](NC(=O)NC1(Cc2cccs2)CCCCC1)C(=O)N1C[C@H]2[C@@H]([C@H]1C(=O)NC(CC1CC1)C(=O)C(N)=O)C2(C)C (stereo partly drawn) | 470 | 8.05 | 0.2 µM
CC(C)(C)[C@H](NC(=O)NC1(Cc2nccs2)CCCCC1)C(=O)N1C[C@H]2[C@@H]([C@H]1C(=O)NC(CC1CC1)C(=O)C(N)=O)C2(C)C (stereo partly drawn) | 620 | 7.96 | 0.2 µM
CCC(c1ccccc1)C1(NC(=O)N[C@H](C(=O)N2C[C@H]3[C@@H]([C@H]2C(=O)NC(CC2CC2)C(=O)C(N)=O)C3(C)C)C(C)(C)C)CCCCC1 (stereo partly drawn) | 1500 | 7.70 | 0.4 µM
CCS(=O)(=O)CC1(NC(=O)N[C@H](C(=O)N2C[C@H]3[C@@H]([C@H]2C(=O)NC(CC2CCC2)C(=O)C(N)=O)C3(C)C)C(C)(C)C)CCCCC1 (stereo partly drawn) | 1200 | 8.30 | 0.09 µM
CC(C)(C)[C@H](NC(=O)NC1(CS(=O)(=O)C(C)(C)C)CCCCC1)C(=O)N1C[C@H]2[C@@H]([C@H]1C(=O)NC(CC1CC1)C(=O)C(N)=O)C2(C)C (stereo partly drawn) |  | 7.92 | 0.1 µM
CC1(NC(=O)N[C@H](C(=O)N2C[C@H]3[C@@H]([C@H]2C(=O)NC(CC2CC2)C(=O)C(N)=O)C3(C)C)C(C)(C)C)CCCCC1 (stereo partly drawn) |  | 7.80 | 0.25 µM
CC1(NC(=O)N[C@H](C(=O)N2C[C@H]3[C@@H]([C@H]2C(=O)NC(CC2CC2)C(=O)C(N)=O)C3(C)C)C(C)(C)C)CCCCCC1 (stereo partly drawn) | 155 | 7.82 | 0.25 µM
CC(C)(C)[C@H](NC(=O)NC1(Cc2ccco2)CCCCC1)C(=O)N1C[C@H]2[C@@H]([C@H]1C(=O)NC(CC1CC1)C(=O)C(N)=O)C2(C)C (stereo partly drawn) |  | 7.96 | 0.1 µM
CC1(NC(=O)N[C@H](C(=O)N2C[C@H]3[C@@H]([C@H]2C(=O)NC(CC2CC2)C(=O)C(N)=O)C3(C)C)C(C)(C)C)CCCC1 (stereo partly drawn) |  | 8.00 | 0.2 µM
CC(C)(C)[C@H](NC(=O)NC1(Cc2cccc(O)c2)CCCCC1)C(=O)N1C[C@H]2[C@@H]([C@H]1C(=O)NC(CC1CC1)C(=O)C(N)=O)C2(C)C (stereo partly drawn) |  | 8.05 | 0.07 µM
CCCC(NC(=O)[C@@H]1[C@@H]2[C@H](CN1C(=O)[C@@H](NC(=O)NC(C)(C)C)C1CCCCC1)C2(C)C)C(=O)C(N)=O (stereo partly drawn) |  | 7.00 | 
CC(C)(C)[C@H](NC(=O)NC1(Cc2ccsc2)CCCCC1)C(=O)N1C[C@H]2[C@@H]([C@H]1C(=O)NC(CC1CC1)C(=O)C(N)=O)C2(C)C (stereo partly drawn) |  | 8.00 | 0.1 µM
CC1(NC(=O)N[C@H](C(=O)N2C[C@H]3[C@@H]([C@H]2C(=O)NC(CC2CC2)C(=O)C(N)=O)C3(C)C)C(C)(C)C)CCC1 (stereo partly drawn) | 110 | 7.62 | 0.2 µM
CC(C)(C)[C@H](NC(=O)NC1(Cc2ccccn2)CCCCC1)C(=O)N1C[C@H]2[C@@H]([C@H]1C(=O)NC(CC1CC1)C(=O)C(N)=O)C2(C)C (stereo partly drawn) |  | 8.15 | 0.18 µM
CC(C)(C)[C@H](NC(=O)NC1(CS(=O)(=O)C(C)(C)C)CCCCC1)C(=O)N1C[C@H]2[C@@H]([C@H]1C(=O)NC(CC1CCC1)C(=O)C(N)=O)C2(C)C (stereo partly drawn) |  | 8.52 | 0.08 µM
CC1(NC(=O)N[C@H](C(=O)N2C[C@H]3[C@@H]([C@H]2C(=O)NC(CC2CCC2)C(=O)C(N)=O)C3(C)C)C(C)(C)C)CCCCC1 (stereo partly drawn) | 4100 | 8.10 | 0.2 µM
CC(c1ccccc1)C1(NC(=O)N[C@H](C(=O)N2C[C@H]3[C@@H]([C@H]2C(=O)NC(CC2CC2)C(=O)C(N)=O)C3(C)C)C(C)(C)C)CCCCC1 (stereo partly drawn) | 2600 | 7.96 | 0.4 µM
CC(C)(C)[C@H](NC(=O)NC1(Cc2cccnc2)CCCCC1)C(=O)N1C[C@H]2[C@@H]([C@H]1C(=O)NC(CC1CC1)C(=O)C(N)=O)C2(C)C (stereo partly drawn) | 200 | 7.60 | 0.4 µM
CC(C)(C)[C@H](NC(=O)NC1(CO)CCCC1)C(=O)N1C[C@H]2[C@@H]([C@H]1C(=O)NC(CC1CC1)C(=O)C(N)=O)C2(C)C (stereo partly drawn) |  | 7.82 | > 1 µM
CC(C)(C)[C@H](NC(=O)NC1(Cc2ccncc2)CCCCC1)C(=O)N1C[C@H]2[C@@H]([C@H]1C(=O)NC(CC1CC1)C(=O)C(N)=O)C2(C)C (stereo partly drawn) | 250 | 7.41 | 0.3 µM
CC(C)(C)[C@H](NC(=O)NC1(Cc2ccc(O)cc2)CCCCC1)C(=O)N1C[C@H]2[C@@H]([C@H]1C(=O)NC(CC1CC1)C(=O)C(N)=O)C2(C)C (stereo partly drawn) | 260 | 7.52 | 0.4 µM
CC(C)(C)[C@H](NC(=O)NC1(CN)CCCC1)C(=O)N1C[C@H]2[C@@H]([C@H]1C(=O)NC(CC1CC1)C(=O)C(N)=O)C2(C)C (stereo partly drawn) |  | 6.85 | 
CC(C)(C)[C@H](NC(=O)NC1(C(=O)c2ccccc2)CCCCC1)C(=O)N1C[C@H]2[C@@H]([C@H]1C(=O)NC(CC1CC1)C(=O)C(N)=O)C2(C)C (stereo partly drawn) | 230 | 7.00 | 2 µM
CCS(=O)(=O)CC1(NC(=O)N[C@H](C(=O)N2C[C@H]3[C@@H]([C@H]2C(=O)NC(CC2CC2)C(=O)C(N)=O)C3(C)C)C(C)(C)C)CCCCC1 (stereo partly drawn) | 290 | 7.96 | 0.4 µM
C=CCNC(=O)C(=O)C(CCC)NC(=O)[C@@H]1[C@@H]2[C@H](CN1C(=O)[C@@H](NC(=O)NC(C)(C)C)C1CCCCC1)C2(C)C (stereo partly drawn) |  | 6.55 | 
CC(C)(C)[C@H](NC(=O)NC1(Cc2ccc3ccccc3c2)CCCCC1)C(=O)N1C[C@H]2[C@@H]([C@H]1C(=O)NC(CC1CC1)C(=O)C(N)=O)C2(C)C (stereo partly drawn) |  | 6.52 | 
CC(C)(C)[C@H](NC(=O)NC1(C(O)c2ccccc2)CCCCC1)C(=O)N1C[C@H]2[C@@H]([C@H]1C(=O)NC(CC1CC1)C(=O)C(N)=O)C2(C)C (stereo partly drawn) | 1170 | 7.96 | 0.4 µM
CC(C)(C)[C@H](NC(=O)NC1(Cc2cccc3ccccc23)CCCCC1)C(=O)N1C[C@H]2[C@@H]([C@H]1C(=O)NC(CC1CC1)C(=O)C(N)=O)C2(C)C (stereo partly drawn) | 470 | 7.36 | 0.4 µM
CC(C)(C)[C@H](NC(=O)NC1(CS(C)(=O)=O)CCCCC1)C(=O)N1C[C@H]2[C@@H]([C@H]1C(=O)NC(CC1CCC1)C(=O)C(N)=O)C2(C)C (stereo partly drawn) | 2400 | 8.40 | 0.5 µM

Further lines, results first:

Ratio [1] | pKi [2] | EC90 [3] | Compound
200 | 8.40 | 0.5 µM | CC(C)(C)[C@H](NC(=O)NC1(CS(=O)(=O)Cc2ccco2)CCCCC1)C(=O)N1C[C@H]2[C@@H]([C@H]1C(=O)NC(CC1CC1)C(=O)C(N)=O)C2(C)C (stereo partly drawn)
200 | 8.22 | 1 µM | CC(C)(C)[C@H](NC(=O)NC1(CS(=O)(=O)c2cccc(O)c2)CCCCC1)C(=O)N1C[C@H]2[C@@H]([C@H]1C(=O)NC(CC1CC1)C(=O)C(N)=O)C2(C)C (stereo partly drawn)
440 | 7.72 | 0.15 µM | CC(C)(C)[C@H](NC(=O)NC1(Cc2ccccc2O)CCCCC1)C(=O)N1C[C@H]2[C@@H]([C@H]1C(=O)NC(CC1CC1)C(=O)C(N)=O)C2(C)C (stereo partly drawn)
395 | 7.92 | 0.085 µM | CC(C)(C)[C@H](NC(=O)NC1(Cc2ccccc2)CCCCC1)C(=O)N1C[C@H]2[C@@H]([C@H]1C(=O)NC(CC1CC1)C(=O)C(N)=O)C2(C)C (stereo partly drawn)
460 | 8.70 | 0.3 µM | CC(C)(C)[C@H](NC(=O)NC1(CS(C)(=O)=O)CCCCC1)C(=O)N1C[C@H]2[C@@H]([C@H]1C(=O)NC(CC1CC1)C(=O)C(N)=O)C2(C)C (stereo partly drawn)
130 | 7.62 | 0.3 µM | CC(C)(C)[C@H](NC(=O)NC1(Cc2ccccc2)CCCC1)C(=O)N1C[C@H]2[C@@H]([C@H]1C(=O)NC(CC1CC1)C(=O)C(N)=O)C2(C)C (stereo partly drawn)
320 | 7.33 | 0.4 µM | CC(C)(C)[C@H](NC(=O)NC1(c2ccccc2)CCCCC1)C(=O)N1C[C@H]2[C@@H]([C@H]1C(=O)NC(CC1CC1)C(=O)C(N)=O)C2(C)C (stereo partly drawn)
1570 | 8.00 | 0.3 µM | CC(C)(C)[C@H](NC(=O)NC1(CS(=O)(=O)c2ccccn2)CCCCC1)C(=O)N1C[C@H]2[C@@H]([C@H]1C(=O)NC(CC1CCC1)C(=O)C(N)=O)C2(C)C (stereo partly drawn)
73 | 7.11 | 0.7 µM | CC(C)(C)[C@H](NC(=O)NC1(Cc2ccccc2)CCCCCC1)C(=O)N1C[C@H]2[C@@H]([C@H]1C(=O)NC(CC1CC1)C(=O)C(N)=O)C2(C)C (stereo partly drawn)
90 | 8.30 | 0.4 µM | CC(C)(C)[C@H](NC(=O)NC1(CS(=O)(=O)Cc2ccccc2)CCCCC1)C(=O)N1C[C@H]2[C@@H]([C@H]1C(=O)NC(CC1CC1)C(=O)C(N)=O)C2(C)C (stereo partly drawn)
260 | 8.00 | 0.4 µM | Cc1cc(S(=O)(=O)CC2(NC(=O)N[C@H](C(=O)N3C[C@H]4[C@@H]([C@H]3C(=O)NC(CC3CC3)C(=O)C(N)=O)C4(C)C)C(C)(C)C)CCCCC2)co1 (stereo partly drawn)
 | 8.52 | 0.1 µM | CC(C)(C)[C@H](NC(=O)NC1(CS(=O)(=O)c2ccccc2)CCCCC1)C(=O)N1C[C@H]2[C@@H]([C@H]1C(=O)NC(CC1CC1)C(=O)C(N)=O)C2(C)C (stereo partly drawn)
1100 | 8.05 | 0.2 µM | CC(C)(C)[C@H](NC(=O)NC1(CS(=O)(=O)c2ccccc2)CCCCC1)C(=O)N1C[C@H]2[C@@H]([C@H]1C(=O)NC(CC1CCC1)C(=O)C(N)=O)C2(C)C (stereo partly drawn)
